Assay results reported in ChEMBL document CHEMBL3399946, “Structure-activity relationships of substituted 1H-indole-2-carboxamides as CB1 receptor allosteric modulators” (Bioorg Med Chem, 2015).

biological target: Cannabinoid receptor 2 (Homo sapiens) (UniProt P34972); assay: Antagonist activity at human CB2 receptor expressed in CHO-RD-HGA16 cells assessed as inhibition of CP55940-induced calcium mobilization at 10 uM incubated for 15 mins prior to CP55940 addition by FLIPR assay; type: functional, cell-based
Sequence (P34972 whole entry): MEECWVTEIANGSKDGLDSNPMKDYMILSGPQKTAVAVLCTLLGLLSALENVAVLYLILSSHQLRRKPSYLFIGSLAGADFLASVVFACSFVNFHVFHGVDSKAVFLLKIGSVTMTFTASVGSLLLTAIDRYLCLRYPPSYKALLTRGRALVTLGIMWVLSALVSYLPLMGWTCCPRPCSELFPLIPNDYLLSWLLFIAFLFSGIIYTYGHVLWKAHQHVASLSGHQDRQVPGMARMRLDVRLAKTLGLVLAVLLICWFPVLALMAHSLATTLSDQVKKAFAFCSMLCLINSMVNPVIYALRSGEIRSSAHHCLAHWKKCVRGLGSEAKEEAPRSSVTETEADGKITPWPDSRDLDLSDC

Compound | inhibition [%]
CCCC(=O)Nc1ccc(CCNC(=O)c2[nH]c3ccc(Cl)cc3c2CC)cc1 | 43
CCc1c(C(=O)NCCc2ccc(OC)c(O)c2)[nH]c2ccc(Cl)cc12 | -7
O=C(NCCc1ccc(N2CCCCC2)cc1)c1cc2cc(Cl)ccc2[nH]1 | 15
CCc1c(C(=O)NCCc2ccc(NC(C)=O)cc2)[nH]c2ccc(Cl)cc12 | -3.3
CCc1c(C(=O)NCCc2ccccc2Cl)[nH]c2ccc(Cl)cc12 | 28.5
CCc1c(C(=O)NC2CCN(Cc3ccccc3)C2)[nH]c2ccc(Cl)cc12 (configuration not stated) | -6.2
CCc1c(C(=O)NCCc2ccc([N+](=O)[O-])cc2)[nH]c2ccc(Cl)cc12 | 34.8
CCc1c(C(=O)NCCc2ccccc2)[nH]c2ccc(Cl)cc12 | -6.2
CCN(CC)c1ccc(CCNC(=O)c2cc3cc(Cl)ccc3[nH]2)cc1 | 0.7
Cc1c(C(=O)NCCc2ccc(N3CCCCC3)cc2)[nH]c2ccc(F)cc12 | -8.2
O=C(NCCc1ccc(N2CCCCC2)cc1)c1cc2cc(F)ccc2[nH]1 | 20.8

Continued, values first:

inhibition [%] | Compound
-3.7 | CCc1c(C(=O)NCCc2cccc(N(C)C)c2)[nH]c2ccc(Cl)cc12
-4.8 | CCc1c(C(=O)NCCc2ccc(Cl)cc2)[nH]c2ccc(Cl)cc12
-3.2 | CCc1c(C(=O)NCCc2ccc(Cl)c(Cl)c2)[nH]c2ccc(Cl)cc12
-0.1 | CCc1c(C(=O)NCCc2cccc(O)c2)[nH]c2ccc(Cl)cc12
24.8 | CCc1c(C(=O)NCCc2cccc(Cl)c2)[nH]c2ccc(Cl)cc12
-6 | CCc1c(C(=O)NCCc2cccc(OC)c2)[nH]c2ccc(Cl)cc12

biological target: Cannabinoid receptor 2 (Homo sapiens) (UniProt P34972); assay: Agonist activity at human CB2 receptor expressed in CHO-RD-HGA16 cells at 10 uM after 15 mins by FLIPR assay relative to CP55940; type: cell-based
Outline: (§1)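 Stably transfected CHO-RD-HGA16 cells (human CB1, or CB2 for line 2) seeded the day before (CB1 25,000, CB2 30,000 cells/well), cultured overnight at 37°C, 5% CO2. Loaded 45 min at 37°C with Calcium 5 dye in HBSS/20 mM HEPES/2.5 mM probenecid, pH 7.4.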

Compound | Activity [%]
CCCC(=O)Nc1ccc(CCNC(=O)c2[nH]c3ccc(Cl)cc3c2CC)cc1 | < 30
CCc1c(C(=O)NCCc2ccc(OC)c(O)c2)[nH]c2ccc(Cl)cc12 | < 30
O=C(NCCc1ccc(N2CCCCC2)cc1)c1cc2cc(Cl)ccc2[nH]1 | < 30
CCc1c(C(=O)NCCc2ccc(NC(C)=O)cc2)[nH]c2ccc(Cl)cc12 | < 30
CCc1c(C(=O)NCCc2ccccc2Cl)[nH]c2ccc(Cl)cc12 | < 30
CCc1c(C(=O)NC2CCN(Cc3ccccc3)C2)[nH]c2ccc(Cl)cc12 (configuration not stated) | < 30
CCc1c(C(=O)NCCc2ccc([N+](=O)[O-])cc2)[nH]c2ccc(Cl)cc12 | < 30
CCc1c(C(=O)NCCc2ccccc2)[nH]c2ccc(Cl)cc12 | < 30
CCN(CC)c1ccc(CCNC(=O)c2cc3cc(Cl)ccc3[nH]2)cc1 | < 30
Cc1c(C(=O)NCCc2ccc(N3CCCCC3)cc2)[nH]c2ccc(F)cc12 | < 30
O=C(NCCc1ccc(N2CCCCC2)cc1)c1cc2cc(F)ccc2[nH]1 | < 30

Other lines, results leading:

Activity [%] | Compound
< 30 | CCc1c(C(=O)NCCc2ccc(Cl)cc2)[nH]c2ccc(Cl)cc12
< 30 | CCc1c(C(=O)NCCc2ccc(Cl)c(Cl)c2)[nH]c2ccc(Cl)cc12
< 30 | CCc1c(C(=O)NCCc2cccc(O)c2)[nH]c2ccc(Cl)cc12
< 30 | CCc1c(C(=O)NCCc2cccc(Cl)c2)[nH]c2ccc(Cl)cc12
< 30 | CCc1c(C(=O)NCCc2cccc(OC)c2)[nH]c2ccc(Cl)cc12

biological target: T1, Cannabinoid receptor 1 (Homo sapiens, UniProt P21554); assay: Allosteric modulation of human CB1 receptor expressed in CHO-RD-HGA16 cells assessed as reduction of CP55940 Emax by calcium mobilization assay; type: functional, cell-based
T1 sequence (P21554 whole entry): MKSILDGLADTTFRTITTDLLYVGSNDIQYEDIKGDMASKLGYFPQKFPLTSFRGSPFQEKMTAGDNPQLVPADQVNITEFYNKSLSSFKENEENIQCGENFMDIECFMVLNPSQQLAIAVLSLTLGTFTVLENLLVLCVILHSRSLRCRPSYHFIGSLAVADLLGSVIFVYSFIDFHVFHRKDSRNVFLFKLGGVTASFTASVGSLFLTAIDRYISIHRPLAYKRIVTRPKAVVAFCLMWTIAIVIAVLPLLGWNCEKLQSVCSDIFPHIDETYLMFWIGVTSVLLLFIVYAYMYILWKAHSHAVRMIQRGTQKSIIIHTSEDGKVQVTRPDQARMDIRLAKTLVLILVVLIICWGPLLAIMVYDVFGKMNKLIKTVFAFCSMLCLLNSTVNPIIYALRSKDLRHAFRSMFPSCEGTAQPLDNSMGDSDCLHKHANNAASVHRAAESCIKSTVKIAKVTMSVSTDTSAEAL
Outline: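 CB1-expressing CHO-RD-HGA16 cells seeded at 25,000/well the previous day and loaded with Calcium 5 dye for 45 min at 37°C (HBSS, 20 mM HEPES, 2.5 mM probenecid, pH 7.4). Pretreated 15 min at 37°C with a single concentration of test compound, then serial dilutions of CP55,940 added on FLIPR Tetra. Fluorescence plotted against agonist concentration.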

Activity | Compound
Dose-dependent effect | CCN(CC)c1ccc(CCNC(=O)c2cc3cc(Cl)ccc3[nH]2)cc1

biological target: T1, Cannabinoid receptor 1; assay: Agonist activity at human CB1 receptor expressed in CHO-RD-HGA16 cells at 10 uM after 15 mins by FLIPR assay relative to CP55940; type: cell-based; outline: as §1

Compound | Activity [%]
CCCC(=O)Nc1ccc(CCNC(=O)c2[nH]c3ccc(Cl)cc3c2CC)cc1 | < 30
CCc1c(C(=O)NCCc2ccc(OC)c(O)c2)[nH]c2ccc(Cl)cc12 | < 30
O=C(NCCc1ccc(N2CCCCC2)cc1)c1cc2cc(Cl)ccc2[nH]1 | < 30
CCc1c(C(=O)NCCc2ccc(NC(C)=O)cc2)[nH]c2ccc(Cl)cc12 | < 30
CCc1c(C(=O)NCCc2ccccc2Cl)[nH]c2ccc(Cl)cc12 | < 30
CCc1c(C(=O)NC2CCN(Cc3ccccc3)C2)[nH]c2ccc(Cl)cc12 (configuration not stated) | < 30
CCc1c(C(=O)NCCc2ccc([N+](=O)[O-])cc2)[nH]c2ccc(Cl)cc12 | < 30
CCc1c(C(=O)NCCc2ccccc2)[nH]c2ccc(Cl)cc12 | < 30
CCN(CC)c1ccc(CCNC(=O)c2cc3cc(Cl)ccc3[nH]2)cc1 | < 30
Cc1c(C(=O)NCCc2ccc(N3CCCCC3)cc2)[nH]c2ccc(F)cc12 | < 30
O=C(NCCc1ccc(N2CCCCC2)cc1)c1cc2cc(F)ccc2[nH]1 | < 30

Continued, values first:

Activity [%] | Compound
< 30 | CCc1c(C(=O)NCCc2ccc(Cl)cc2)[nH]c2ccc(Cl)cc12
< 30 | CCc1c(C(=O)NCCc2ccc(Cl)c(Cl)c2)[nH]c2ccc(Cl)cc12
< 30 | CCc1c(C(=O)NCCc2cccc(O)c2)[nH]c2ccc(Cl)cc12
< 30 | CCc1c(C(=O)NCCc2cccc(Cl)c2)[nH]c2ccc(Cl)cc12
< 30 | CCc1c(C(=O)NCCc2cccc(OC)c2)[nH]c2ccc(Cl)cc12

biological target: T1, Cannabinoid receptor 1; assay: Antagonist activity at human CB1 receptor expressed in CHO-RD-HGA16 cells assessed as inhibition of CP55940-induced calcium mobilization incubated for 15 mins prior to CP55940 addition by FLIPR assay; type: functional, cell-based

Compound | IC50 [nM]
CCCC(=O)Nc1ccc(CCNC(=O)c2[nH]c3ccc(Cl)cc3c2CC)cc1 | > 10000
CCc1c(C(=O)NCCc2ccc(OC)c(O)c2)[nH]c2ccc(Cl)cc12 | > 10000
O=C(NCCc1ccc(N2CCCCC2)cc1)c1cc2cc(Cl)ccc2[nH]1 | 212
CCc1c(C(=O)NCCc2ccc(NC(C)=O)cc2)[nH]c2ccc(Cl)cc12 | > 10000
CCc1c(C(=O)NCCc2ccccc2Cl)[nH]c2ccc(Cl)cc12 | 5810
CCc1c(C(=O)NC2CCN(Cc3ccccc3)C2)[nH]c2ccc(Cl)cc12 (configuration not stated) | 4760
CCc1c(C(=O)NCCc2ccc([N+](=O)[O-])cc2)[nH]c2ccc(Cl)cc12 | 5740
CCc1c(C(=O)NCCc2ccccc2)[nH]c2ccc(Cl)cc12 | 3150
CCN(CC)c1ccc(CCNC(=O)c2cc3cc(Cl)ccc3[nH]2)cc1 | 79
Cc1c(C(=O)NCCc2ccc(N3CCCCC3)cc2)[nH]c2ccc(F)cc12 | 279
O=C(NCCc1ccc(N2CCCCC2)cc1)c1cc2cc(F)ccc2[nH]1 | 319

Continued, values first:

IC50 [nM] | Compound
> 10000 | CCc1c(C(=O)NCCc2cccc(N(C)C)c2)[nH]c2ccc(Cl)cc12
2500 | CCc1c(C(=O)NCCc2ccc(Cl)cc2)[nH]c2ccc(Cl)cc12
2170 | CCc1c(C(=O)NCCc2ccc(Cl)c(Cl)c2)[nH]c2ccc(Cl)cc12
> 10000 | CCc1c(C(=O)NCCc2cccc(O)c2)[nH]c2ccc(Cl)cc12
831 | CCc1c(C(=O)NCCc2cccc(Cl)c2)[nH]c2ccc(Cl)cc12
2100 | CCc1c(C(=O)NCCc2cccc(OC)c2)[nH]c2ccc(Cl)cc12
